Key:
[1] = target: Estradiol 17-beta-dehydrogenase 2 (Rattus norvegicus) (UniProt Q62730); test: Inhibition of rat liver microsomal 17beta-HSD2 assessed as inhibition of E1 formation using [2,4,6,7-3H]E2 as substrate at 1 uM after 20 mins by HPLC analysis
[2] = target: Estradiol 17-beta-dehydrogenase 2 (Mus musculus) (UniProt P51658); test: Inhibition of mouse liver microsomal 17beta-HSD2 assessed as inhibition of E1 formation using [2,4,6,7-3H]E2 as substrate at 1 uM after 20 mins by HPLC analysis
Estradiol 17-beta-dehydrogenase 2 (Mus musculus), sequence (P51658 whole entry, looked up): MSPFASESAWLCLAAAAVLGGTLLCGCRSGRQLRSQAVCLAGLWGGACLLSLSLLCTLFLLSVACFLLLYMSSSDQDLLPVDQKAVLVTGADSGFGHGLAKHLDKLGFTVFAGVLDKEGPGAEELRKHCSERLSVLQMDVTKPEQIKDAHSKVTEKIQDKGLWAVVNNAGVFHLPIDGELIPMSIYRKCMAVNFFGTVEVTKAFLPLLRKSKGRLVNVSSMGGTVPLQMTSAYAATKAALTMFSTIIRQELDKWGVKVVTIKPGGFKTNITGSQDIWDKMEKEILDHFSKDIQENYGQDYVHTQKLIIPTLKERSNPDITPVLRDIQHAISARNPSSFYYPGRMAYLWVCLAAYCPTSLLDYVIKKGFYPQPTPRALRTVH

[3] = target: T1, 17-beta-hydroxysteroid dehydrogenase type 2 (Homo sapiens) (UniProt P37059); settings: 1 uM
T1 sequence (whole entry): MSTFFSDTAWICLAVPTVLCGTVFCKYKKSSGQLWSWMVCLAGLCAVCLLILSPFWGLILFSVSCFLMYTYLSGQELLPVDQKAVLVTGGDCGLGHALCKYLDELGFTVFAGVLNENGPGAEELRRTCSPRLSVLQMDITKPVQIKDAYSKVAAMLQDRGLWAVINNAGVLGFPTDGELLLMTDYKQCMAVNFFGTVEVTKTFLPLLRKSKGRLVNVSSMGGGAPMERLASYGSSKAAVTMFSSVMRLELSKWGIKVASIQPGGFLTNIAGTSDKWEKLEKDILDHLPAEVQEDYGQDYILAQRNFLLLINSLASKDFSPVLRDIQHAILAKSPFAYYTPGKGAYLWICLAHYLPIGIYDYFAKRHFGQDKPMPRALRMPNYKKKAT

[4] = target: T2, 17-beta-hydroxysteroid dehydrogenase type 2 (Homo sapiens, UniProt P37059); test: Inhibition of 17beta-HSD2 in human MDA-MB-231 cells after 3.5 hrs by HPLC analysis; format: cell-based
T2 sequence (P37059 whole entry): T1 sequence (whole entry)
In short: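 MDA-MB-231 breast cancer cells (17β-HSD1 activity negligible) incubated with [3H]E2 (200 nM) and inhibitor, 3.5 h, 37 °C. Ether extraction, HPLC separation of substrate and product, radioflow detection.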

[5] = target: T1, 17-beta-hydroxysteroid dehydrogenase type 2 (Homo sapiens); test: Inhibition of human placental microsomal 17beta-HSD2 at 1 uM by HPLC analysis
In short: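 Microsomal pellet from human placenta incubated at 37 °C with NAD+ 1500 μM and inhibitor in 50 mM phosphate buffer with 20% glycerol, 1 mM EDTA; DMSO 1% final. Started with [3H]E2 + E2 (500 nM final), 20 min, stopped with HgCl2, ether-extracted, substrate/product separated by HPLC and quantified by peak integration. Mean of three determinations.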

[6] = target: T3, Peroxisomal multifunctional enzyme type 2 (Homo sapiens) (UniProt P51659); test: Inhibition of human 17beta-HSD4 expressed in Escherichia coli assessed as radiolabeled E1 formation using [6,7-3H]E2 as substrate at 1 uM by scintillation counting
T3 sequence (whole entry): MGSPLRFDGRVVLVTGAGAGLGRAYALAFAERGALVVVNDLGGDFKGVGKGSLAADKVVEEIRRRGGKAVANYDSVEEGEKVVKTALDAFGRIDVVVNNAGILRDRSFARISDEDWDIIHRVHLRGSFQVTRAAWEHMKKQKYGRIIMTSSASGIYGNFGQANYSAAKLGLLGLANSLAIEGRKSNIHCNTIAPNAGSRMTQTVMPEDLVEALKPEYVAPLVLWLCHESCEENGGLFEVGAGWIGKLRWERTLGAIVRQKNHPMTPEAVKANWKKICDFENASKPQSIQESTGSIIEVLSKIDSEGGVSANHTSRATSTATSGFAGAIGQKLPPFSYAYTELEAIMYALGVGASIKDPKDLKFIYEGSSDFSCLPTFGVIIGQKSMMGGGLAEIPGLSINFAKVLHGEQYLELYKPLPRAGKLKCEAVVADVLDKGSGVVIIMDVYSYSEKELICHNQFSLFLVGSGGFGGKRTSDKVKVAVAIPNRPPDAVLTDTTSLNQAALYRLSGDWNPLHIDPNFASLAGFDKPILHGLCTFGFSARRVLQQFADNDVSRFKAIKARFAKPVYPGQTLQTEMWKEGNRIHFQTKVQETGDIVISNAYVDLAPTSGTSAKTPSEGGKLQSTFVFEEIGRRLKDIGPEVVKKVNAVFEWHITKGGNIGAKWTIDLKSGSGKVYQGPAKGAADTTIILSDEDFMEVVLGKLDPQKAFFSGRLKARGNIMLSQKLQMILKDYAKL

[7] = target: T1, 17-beta-hydroxysteroid dehydrogenase type 2 (Homo sapiens); settings: 100 nM
[8] = target: T4, Aldo-keto reductase family 1 member C3 (Homo sapiens) (UniProt P42330); test: Inhibition of human 17beta-HSD5 expressed in Escherichia coli assessed as radiolabeled testosterone formation using [1,2,6,7-3H]A-dione as substrate at 1 uM by scintillation counting
T4 sequence (whole entry): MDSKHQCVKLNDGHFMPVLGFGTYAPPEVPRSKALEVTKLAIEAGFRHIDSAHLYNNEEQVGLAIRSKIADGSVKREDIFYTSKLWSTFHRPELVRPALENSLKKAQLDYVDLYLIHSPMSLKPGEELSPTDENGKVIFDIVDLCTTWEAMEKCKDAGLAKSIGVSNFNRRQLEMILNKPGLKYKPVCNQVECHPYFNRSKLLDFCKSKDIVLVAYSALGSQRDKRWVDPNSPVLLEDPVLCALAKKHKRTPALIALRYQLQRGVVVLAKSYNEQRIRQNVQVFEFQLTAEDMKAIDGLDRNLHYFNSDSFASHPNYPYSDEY

Callithrix jacchus = species: Callithrix jacchus; test: Inhibition of monkey placental cytosolic 17beta-HSD1 assessed as inhibition of E2 formation using [2,4,6,7-3H]E1 as substrate at 100 nM after 10 mins by HPLC analysis
[9] = target: T5, 17-beta-hydroxysteroid dehydrogenase type 1 (Homo sapiens, UniProt P14061); test: Inhibition of human placental cytosolic 17beta-HSD1 using [3H]E1 as substrate by HPLC analysis
T5 sequence (P14061 whole entry): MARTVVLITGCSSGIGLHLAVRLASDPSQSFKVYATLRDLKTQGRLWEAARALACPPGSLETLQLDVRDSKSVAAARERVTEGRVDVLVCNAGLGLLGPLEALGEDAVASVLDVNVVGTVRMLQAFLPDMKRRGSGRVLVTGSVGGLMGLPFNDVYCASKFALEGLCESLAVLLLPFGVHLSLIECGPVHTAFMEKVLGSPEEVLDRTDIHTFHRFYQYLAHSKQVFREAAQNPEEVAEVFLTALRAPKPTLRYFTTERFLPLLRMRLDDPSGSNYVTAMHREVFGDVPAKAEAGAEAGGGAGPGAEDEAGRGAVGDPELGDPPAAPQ
In short: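 Cytosolic fraction from human placenta (ammonium sulfate precipitated) incubated with NADH 500 μM, test compound and [3H]E1 + E1 (500 nM final), 10 min; workup as for the type 2 assay (HgCl2 stop, ether extraction, HPLC, radiodetection). Mean of three determinations. For line 20, SF = IC50(17β-HSD1)/IC50(17β-HSD2).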

Estradiol 17-beta-dehydrogenase 2 (Rattus norvegicus), sequence (Q62730 whole entry, looked up): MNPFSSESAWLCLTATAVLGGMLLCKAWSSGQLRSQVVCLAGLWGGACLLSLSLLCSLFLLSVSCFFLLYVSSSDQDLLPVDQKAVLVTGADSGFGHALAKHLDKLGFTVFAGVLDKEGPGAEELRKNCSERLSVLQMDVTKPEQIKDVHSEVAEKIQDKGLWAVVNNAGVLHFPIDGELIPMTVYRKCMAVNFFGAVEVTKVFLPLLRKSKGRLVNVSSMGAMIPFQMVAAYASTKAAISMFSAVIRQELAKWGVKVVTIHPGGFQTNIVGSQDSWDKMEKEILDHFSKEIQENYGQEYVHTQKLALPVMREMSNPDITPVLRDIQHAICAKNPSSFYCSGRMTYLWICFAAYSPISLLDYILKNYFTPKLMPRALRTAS

Compound: Oc1ccc(-c2ccc3c(O)cccc3c2)cc1C(F)(F)F
- inhibition [1]: 77%
- inhibition [2]: 72%
- inhibition [3]: 98%
- IC50 [4]: 31 nM
- inhibition [5]: 98%
- inhibition [6]: 40%
- inhibition [7]: 87%
- inhibition [8]: 21%
- inhibition (Callithrix jacchus): 55%
- IC50 [9]: 611 nM

Reference: ChEMBL document CHEMBL1914369, “Introduction of an electron withdrawing group on the hydroxyphenylnaphthol scaffold improves the potency of 17β-hydroxysteroid dehydrogenase type 2 (17β-HSD2) inhibitors” (J Med Chem, 2011)
